According to ChEMBL document CHEMBL1139450, “Synthesis of a novel nitroimidazole-spermidine derivative as a tumor-targeted hypoxia-selective cytotoxin” (2004):

Key:
V79 [1] = experiment: Cytotoxicity of compound was assessed against suspended V79 cells exposed to 0.1 mM DFMO and 4 uM spermidine under aerobic conditions in clonogenic assay; format: functional, Cricetulus griseus
Procedure, shortened: (§1)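 Clonogenic assay in suspended V79 Chinese hamster lung fibroblasts exposed to drug in air (A) or N2 (H). CT50 is the drug concentration (mM) that cuts clonogenicity to 50% of matched controls; mean ± SEM of 4 determinations. Where used, DFMO was given to exponentially growing monolayers in air for 48 h beforehand. Spermidine was added alongside the drug under the same conditions. Student's t-test was run against matched controls.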

V79 [2] = experiment: Cytotoxicity of compound was assessed against suspended V79 cells exposed to 0.1 mM DFMO and 4 uM spermidine under hypoxic conditions in clonogenic assay; format: functional, Cricetulus griseus; procedure, shortened: as §1
V79 [3] = experiment: Cytotoxicity of compound was assessed against suspended V79 cells exposed to 1 mM DFMO and 0.5 mM spermidine under aerobic conditions in clonogenic assay; format: functional, Cricetulus griseus; procedure, shortened: as §1
V79 [4] = experiment: Cytotoxicity of compound was assessed against suspended V79 cells exposed to 1 mM DFMO for 48 hr under aerobic conditions in clonogenic assay; format: functional, Cricetulus griseus; procedure, shortened: as §1
V79 [5] = experiment: Cytotoxicity of compound was assessed against suspended V79 cells exposed to 1 mM DFMO for 48 hr under hypoxic conditions in clonogenic assay; format: functional, Cricetulus griseus; procedure, shortened: as §1
V79 [6] = experiment: Cytotoxicity of compound was assessed against suspended V79 cells exposed to 4 uM spermidine under hypoxic conditions in clonogenic assay; format: functional, Cricetulus griseus; procedure, shortened: as §1
V79 [7] = experiment: Cytotoxicity of compound was assessed against suspended V79 cells treated with 4 uM spermidine under aerobic conditions in clonogenic assay; format: functional, Cricetulus griseus; procedure, shortened: as §1
V79 [8] = experiment: Cytotoxicity of compound was assessed against suspended V79 cells under aerobic conditions in clonogenic assay; format: functional, Cricetulus griseus; procedure, shortened: as §1
V79 [9] = experiment: Cytotoxicity of compound was assessed against suspended V79 cells under hypoxic conditions in clonogenic assay; format: functional, Cricetulus griseus; procedure, shortened: as §1
[10] = Ratio of CT50 in aerobic condition to CT50 in hypoxic condition (CT50A/CT50H); format: functional
Procedure, shortened: (§2)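 Ratio of aerobic to hypoxic CT50 (CT50A/CT50H, air vs N2) from clonogenic assays in suspended V79 cells; each CT50 is the mean of 4 determinations. Where used, DFMO pretreatment was given to monolayers in air for 48 h. Spermidine was co-administered with the drug under the same conditions.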

[11] = Ratio of CT50 in aerobic condition to CT50 in hypoxic condition when V79 cells were exposed to 1 mM DFMO (CT50A/CT50H); format: functional; procedure, shortened: as §2
[12] = Ratio of CT50 in aerobic condition to CT50 in hypoxic condition when V79 cells were exposed to 4 uM spermidine (CT50A/CT50H); format: functional; procedure, shortened: as §2
[13] = Ratio of CT50 in aerobic condition to CT50 in hypoxic condition when V79 cells were exposed to 4 uM spermidine and 0.1 mM DFMO (CT50A/CT50H); format: functional; procedure, shortened: as §2

Cl.Cl.Cl.NCCCCN(CCCN)CC(O)Cn1ccnc1[N+](=O)[O-] (stereo not drawn)
CT50 (V79 [1]): 1.15 mM
CT50 (V79 [2]): 0.88 mM
CT50 (V79 [3]): 0.63 mM
CT50 (V79 [4]): 1.63 mM
CT50 (V79 [5]): 0.74 mM
CT50 (V79 [6]): 1.15 mM
CT50 (V79 [7]): 2.64 mM
CT50 (V79 [8]): 2.6 mM
CT50 (V79 [9]): 1.28 mM
Ratio [10]: 2
Ratio [11]: 2.2
Ratio [12]: 2.3
Ratio [13]: 1.3
